Our source for the Activity and Ki values is ChEMBL document CHEMBL1828568, “Novel imaging agents for β-amyloid plaque based on the N-benzoylindole core” (Bioorg Med Chem Lett, 2011).

Active and inactive are the calls of the source. The rule behind the calls is not given here.

The species named for test [1] is Mus musculus. The test is described as follows: Binding affinity to beta-amyloid plaque in APP/PS1 transgenic mouse C57 brain after 20 mins by fluorescent staining with thioflavin-S. The class given is tissue-based. The conditions noted are these: tested as the 125I-labelled form.
The species entered for test [2] is Mus musculus. In words: Binding affinity to beta-amyloid plaque in APP/PS1 transgenic mouse C57 brain after 20 mins by autoradiography. The class given is tissue-based. The conditions noted are these: tested as the 125I-labelled form. An outline of the steps: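 In vitro autoradiography of brain sections from AD model mice (C57, APP/PS1), labeled with the 125I-iodinated tracer.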

Test [3] can be described thus: Displacement of [125I]TZDM from amyloid beta (1 to 40) aggregates after 2 hrs by gamma counting. Summed up: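 Competition binding against [125I]TZDM as radiolabeled standard, using Aβ1–40 aggregates; run in triplicate, results as mean ± SD.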

Usually Ki stands for a measure of affinity in units of concentration, obtained from inhibition or displacement. As for `O=C(/C=C/c1ccccc1)n1ccc2cc(I)ccc21`, the outcome in test [1] and in test [2] was Active. This compound also returned a Ki in test [3] of 8.4 nM.
